Assay results reported in ChEMBL document CHEMBL5030505, “Assessment of NR4A Ligands That Directly Bind and Modulate the Orphan Nuclear Receptor Nurr1” (J Med Chem, 2020).
Calls of active or inactive are those of the source. The rule behind the calls is not given here.

What was measured:
Assay type in all cases: cell-based
[1] = target: Nuclear receptor subfamily 4 group A member 3 (Homo sapiens) (UniProt Q92570); experiment: Modulation of full length human NOR1 expressed in SK-N-BE(2) cells co-transfected with luciferase reporter plasmid harboring NBRE response element assessed as increase in luciferase activity incubated for 18 by luciferase reporter gene assay; conditions: SKNBE2, filed as modulator, time 18.0 hrs
Chain of Nuclear receptor subfamily 4 group A member 3 (Homo sapiens) (Q92570 whole entry): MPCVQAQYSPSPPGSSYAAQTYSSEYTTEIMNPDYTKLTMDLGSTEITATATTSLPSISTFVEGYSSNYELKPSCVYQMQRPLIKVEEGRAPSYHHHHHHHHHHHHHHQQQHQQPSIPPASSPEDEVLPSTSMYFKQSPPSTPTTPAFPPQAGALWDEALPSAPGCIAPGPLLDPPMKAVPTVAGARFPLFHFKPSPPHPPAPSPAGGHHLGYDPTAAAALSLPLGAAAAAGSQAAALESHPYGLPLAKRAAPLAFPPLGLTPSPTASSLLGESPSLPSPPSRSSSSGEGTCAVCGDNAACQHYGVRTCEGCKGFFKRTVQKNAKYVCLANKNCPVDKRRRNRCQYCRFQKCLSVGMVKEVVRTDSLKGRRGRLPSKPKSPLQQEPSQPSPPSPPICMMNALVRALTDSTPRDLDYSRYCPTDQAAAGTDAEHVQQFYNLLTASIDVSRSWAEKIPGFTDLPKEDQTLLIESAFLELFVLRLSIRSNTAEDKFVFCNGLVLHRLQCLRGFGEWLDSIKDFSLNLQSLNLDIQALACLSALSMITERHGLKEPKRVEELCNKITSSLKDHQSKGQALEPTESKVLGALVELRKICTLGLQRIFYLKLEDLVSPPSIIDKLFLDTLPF
Outline: (§1)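 Cells seeded at 1.5 million per 10-cm dish. Next day they were transfected (Lipofectamine 2000) with full-length Nur77 or NOR-1 expression plasmid, either alone (2 μg) or 1 μg plus full-length RXRα (1 μg), and 3xNBRE- or 3xNurRE-luciferase reporter (6 μg), 18 h. Cells replated at 10,000/well, 4 h, then ligand dose response added in quadruplicate for 18 h. Luciferase luminescence read.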

[2] = target: Nuclear receptor subfamily 4immunitygroup A member 1 (Homo sapiens) (UniProt P22736); experiment: Modulation of full length human Nur77 expressed in PC12 cells co-transfected with luciferase reporter plasmid harboring NBRE response element assessed as increase in luciferase activity incubated for 18 by luciferase reporter gene assay; conditions: PC-12, filed as modulator, time 18.0 hrs; outline: as §1
Chain of Nuclear receptor subfamily 4immunitygroup A member 1 (Homo sapiens) (P22736 whole entry): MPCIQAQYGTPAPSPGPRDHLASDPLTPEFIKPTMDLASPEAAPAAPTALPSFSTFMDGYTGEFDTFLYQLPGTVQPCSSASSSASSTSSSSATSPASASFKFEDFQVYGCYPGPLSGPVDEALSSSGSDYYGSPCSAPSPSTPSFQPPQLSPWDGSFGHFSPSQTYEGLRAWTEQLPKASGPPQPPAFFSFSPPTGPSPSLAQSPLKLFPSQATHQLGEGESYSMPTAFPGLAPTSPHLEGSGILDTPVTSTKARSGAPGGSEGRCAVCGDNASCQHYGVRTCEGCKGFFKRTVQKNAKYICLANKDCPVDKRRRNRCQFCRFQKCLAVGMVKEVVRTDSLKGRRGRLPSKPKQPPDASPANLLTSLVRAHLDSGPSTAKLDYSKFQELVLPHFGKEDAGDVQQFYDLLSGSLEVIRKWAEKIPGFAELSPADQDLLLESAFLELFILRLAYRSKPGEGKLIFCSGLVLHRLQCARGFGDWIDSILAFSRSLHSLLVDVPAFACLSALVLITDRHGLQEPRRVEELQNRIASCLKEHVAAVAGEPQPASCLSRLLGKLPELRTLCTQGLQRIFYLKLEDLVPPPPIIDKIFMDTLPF

[3] = target: Nuclear receptor subfamily 4 group A member 2 (Homo sapiens) (UniProt P43354); experiment: Modulation of full length human Nurr1 expressed in SKNBE(2) cells co-transfected with RXRalpha and luciferase reporter plasmid harboring NurRE response element assessed as increase in luciferase activity incubated for 18 hrs by luciferase reporter-gene assay; conditions: SKNBE2, filed as modulator
Chain of Nuclear receptor subfamily 4 group A member 2 (Homo sapiens) (P43354 whole entry, the tested form may be a part): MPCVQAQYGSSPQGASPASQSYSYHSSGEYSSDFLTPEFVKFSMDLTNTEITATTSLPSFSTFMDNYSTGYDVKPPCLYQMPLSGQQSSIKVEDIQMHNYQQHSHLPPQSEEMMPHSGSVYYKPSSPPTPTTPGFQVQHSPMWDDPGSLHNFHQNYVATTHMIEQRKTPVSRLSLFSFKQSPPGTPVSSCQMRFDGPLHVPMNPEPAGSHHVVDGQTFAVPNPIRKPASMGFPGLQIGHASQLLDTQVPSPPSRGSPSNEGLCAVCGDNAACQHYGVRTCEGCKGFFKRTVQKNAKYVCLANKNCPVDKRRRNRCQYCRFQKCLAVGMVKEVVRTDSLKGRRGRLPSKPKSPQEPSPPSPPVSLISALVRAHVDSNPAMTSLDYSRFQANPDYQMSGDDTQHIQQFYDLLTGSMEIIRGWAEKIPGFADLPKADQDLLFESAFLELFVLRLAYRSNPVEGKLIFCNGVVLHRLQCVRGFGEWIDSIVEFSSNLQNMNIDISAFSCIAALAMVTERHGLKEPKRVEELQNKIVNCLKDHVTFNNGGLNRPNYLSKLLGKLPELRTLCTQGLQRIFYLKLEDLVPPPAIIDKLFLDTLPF
Outline: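 SK-N-BE(2)-C cells were kept in 1:1 EMEM/F12 with 10% FBS at 37°C and 5% CO2. They were cotransfected with full-length Nurr1 (1 μg), full-length RXRα (1 μg) and 3xNBRE- or 3xNurRE-luc reporter (6 μg) for 18 h, replated at 10,000 cells/well for 4 h, and then treated with ligand or vehicle in quadruplicate for 18 h. The readout was luciferase luminescence as fold over vehicle, reported as mean ± s.e.m. (n=4) from 2 independent experiments, one-way ANOVA.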

[4] = target: Nuclear receptor subfamily 4 group A member 2 (Homo sapiens) (UniProt P43354); experiment: Modulation of full length human Nurr1 expressed in HEK293T cells co-transfected with RXRalpha and luciferase reporter plasmid harboring NBRE response element assessed as increase in luciferase activity incubated for 18 hrs by luciferase reporter-gene assay; conditions: filed as modulator
Outline: (§2)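 Full-length Nurr1 plasmid, alone (2 μg) or 1 μg plus full-length RXRα (1 μg), cotransfected with 3xNBRE- or 3xNurRE-luciferase reporter (6 μg) using Lipofectamine 2000, 18 h. Cells replated at 10,000/well for 4 h. Four ligand concentrations, or vehicle (water, ethanol or DMSO), added in quadruplicate for 18 h. Luciferase read. Fold change vs vehicle, mean ± s.e.m., one-way ANOVA vs vehicle.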

[5] = system: SKNBE2; experiment: Modulation of Gal4-fused VP16 expressed in SKNBE(2) cells co-transfected with UAS repoter gene assessed as increase in luciferase activity upto 15 uM incubated for 18 hrs by luciferase reporter gene assay; conditions: Human alphaherpesvirus 2, filed as modulator, dose microM <=15, time 18.0 hrs
Outline: (§3)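 Cells in 10-cm dishes were transfected with Gal4-VP16 expression plasmid (2 μg) plus 5xUAS-luciferase reporter (2 μg) for 18 h. They were replated at 10,000 cells/well for 4 h, then given ligand or vehicle (water, ethanol or DMSO) in quadruplicate for 18 h. Luciferase was read with Britelite Plus. Fold change is versus vehicle-treated cells, with one-way ANOVA versus vehicle.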

[6] = target: Nuclear receptor subfamily 4 group A member 2 (Homo sapiens) (UniProt P43354); experiment: Modulation of full length human Nurr1 expressed in PC12 cells co-transfected with luciferase reporter plasmid harboring NurRE response element assessed as decrease in luciferase activity at 1.95 to 125 uM incubated for 18 hrs by luciferase reporter gene assay; conditions: PC-12, filed as modulator, dose 1.95-125 µM
Outline: (§4)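 Here PC12 cells (FK-12 medium, 15% horse serum, 2.5% FBS, 37°C, 5% CO2) received full-length Nurr1 (2 μg) without RXRα, plus 3xNBRE- or 3xNurRE-luciferase reporter (6 μg), for 18 h. Cells were replated at 10,000/well for 4 h, then treated with ligand or vehicle in quadruplicate for 18 h. Luciferase luminescence was normalized to vehicle-treated cells. Results are mean ± s.e.m. (n=4) from 2 independent experiments, with one-way ANOVA against vehicle.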

[7] = target: Nuclear receptor subfamily 4 group A member 2 (Homo sapiens) (UniProt P43354); experiment: Modulation of full length human Nurr1 expressed in PC12 cells co-transfected with luciferase reporter plasmid harboring NBRE response element assessed as decrease in luciferase activity at 1.95 to 125 uM incubated for 18 hrs by luciferase reporter gene assay; conditions: PC-12, filed as modulator, dose 1.95-125 µM; outline: as §4
[8] = target: Nuclear receptor subfamily 4 group A member 2 (Homo sapiens) (UniProt P43354); experiment: Modulation of full length human Nurr1 expressed in PC12 cells co-transfected with RXRalpha and luciferase reporter plasmid harboring NurRE response element assessed as decrease in luciferase activity at 1.95 to 125 uM incubated for 18 hrs by luciferase reporter gene assay; conditions: PC-12, filed as modulator, dose 1.95-125 µM
Outline: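 PC12 cells were grown at 37°C and 5% CO2 in […] medium with 15% horse serum and 2.5% FBS. They were transfected with full-length Nurr1 (1 μg) plus full-length RXRα (1 μg) and 3xNBRE- or 3xNurRE-luciferase reporter (6 μg) for 18 h, then replated at 10,000 cells/well for 4 h. Ligand or vehicle (water, ethanol or DMSO) was added in quadruplicate for 18 h. Luminescence was read as fold change over vehicle. Results are mean ± s.e.m., n=4, from 2 independent experiments, analysed by one-way ANOVA against vehicle.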

[9] = target: Nuclear receptor subfamily 4 group A member 2 (Homo sapiens) (UniProt P43354); experiment: Modulation of full length human Nurr1 expressed in PC12 cells co-transfected with RXRalpha and luciferase reporter plasmid harboring NBRE response element assessed as decrease in luciferase activity at 1.95 to 125 uM incubated for 18 hrs by luciferase reporter gene assay; conditions: PC-12, filed as modulator, dose 1.95-125 µM; outline: as §2
[10] = system: SK-N-BE(2); experiment: Cytotoxicity against human SKNBE2 cells assessed as reduction in cell viability at 125 uM incubated for 18 hrs by Cell Titer Glo assay
Outline: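 Cells seeded at 1.5 million per 10-cm dish. Next day they were replated at 10,000 cells/well and rested 4 h. Ligand or vehicle (water, ethanol or DMSO, by ligand) was added in dose-response format in quadruplicate. After 18 h, viability was read by CellTiter-Glo luminescence. Data are mean ± s.e.m., generally representative of 2 independent experiments. One-way ANOVA versus vehicle.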

[11] = target: Nuclear receptor subfamily 4 group A member 2 (Homo sapiens) (UniProt P43354); experiment: Modulation of full length human Nurr1 expressed in HEK293T cells co-transfected with RXRalpha and luciferase reporter plasmid harboring NurRE response element assessed as decrease in luciferase activity at 1.95 to 125 uM incubated for 18 hrs by luciferase reporter gene assay; conditions: filed as modulator, dose 1.95-125 µM; outline: as §2
[12] = system: SKNBE2; experiment: Modulation of Gal4-fused VP16 expressed in SKNBE(2) cells co-transfected with UAS repoter gene assessed as decrease in luciferase activity at 125 uM incubated for 18 hrs by luciferase reporter gene assay; conditions: Human alphaherpesvirus 2, filed as modulator; outline: as §3
[13] = target: Nuclear receptor subfamily 4 group A member 2 (Homo sapiens) (UniProt P43354); experiment: Modulation of full length human Nurr1 expressed in HEK293T cells co-transfected with luciferase reporter plasmid harboring NurRE response element assessed as decrease in luciferase activity at 1.95 to 125 uM incubated for 18 hrs by luciferase reporter gene assay; conditions: filed as modulator, dose 1.95-125 µM; outline: as §2
[14] = target: Nuclear receptor subfamily 4 group A member 2 (Homo sapiens) (UniProt P43354); experiment: Modulation of full length human Nurr1 expressed in HEK293T cells co-transfected with luciferase reporter plasmid harboring NBRE response element assessed as decrease in luciferase activity at 1.95 to 125 uM incubated for 18 hrs by luciferase reporter gene assay; conditions: filed as modulator, dose 1.95-125 µM; outline: as §2

| Activity [1] | Activity [2] | Activity [3] | Activity [4] | Activity [6] | Activity [7] | Activity [8] | Activity [9] | Activity [11] | Activity [13] | Activity [14] | Compound | Activity [5] | Activity [10] | Activity [12] |
| --- | --- | --- | --- | --- | --- | --- | --- | --- | --- | --- | --- | --- | --- | --- |
| Dose-Dependent Effect | Dose-Dependent Effect | Dose-Dependent Effect | Dose-Dependent Effect | – | – | – | – | – | – | – | CCCCCCCC(=O)c1c(O)cc(O)cc1CC(=O)OCC [CYTOSPORONE B] | – | – | – |
| Dose-Dependent Effect | Dose-Dependent Effect | Dose-Dependent Effect | Dose-Dependent Effect | Active | Active | Active | Active | Active | Active | Active | CCN(CC)CCCC(C)Nc1ccnc2cc(Cl)ccc12 (configuration not stated) [CHLOROQUINE] | Active | Non-Toxic | Active |
| Dose-Dependent Effect | Dose-Dependent Effect | Dose-Dependent Effect | Dose-Dependent Effect | Active | Active | Active | Active | Active | Active | Active | CCN(CC)Cc1cc(Nc2ccnc3cc(Cl)ccc23)ccc1O [AMODIAQUINE] | Active | Non-Toxic | Active |
